Experimental data of several laboratories.
Protocols differ between the studies behind these lines.
Read-out: cell growth or viability

Cc1nc(Nc2ccc3c(c2)CC(=O)N3)c2ccccc2n1
IC50 (H22; MTT): 10400 nM

C=C(COCc1ccc(OC)cc1)[C@@H]1CC[C@@H](C)C[C@H]1OCc1ccc(OC)cc1
inhibition (HeLa; MTT; 10 µM; 72 h): 39.2%

Cc1cccc(/C=C/C(=O)Nc2cccc(-c3ccnc(N4CCC(CO)CC4)c3)c2)c1
inhibition (HeLa; MTT; 5 µM): 56.2%

COc1cccc(CNC[C@@](C)(O)[C@@H]2CC[C@@H](C)C[C@H]2OCc2ccccc2)c1
inhibition (HeLa; MTT; 30 µM; 72 h): 97.9%

COc1cc2ncnc(N(C)c3ccc4c(c3)/C(=C/c3cccc(Cl)c3)C(=O)N4C)c2cc1OC
IC50 (H22; MTT): 4470 nM

C[C@@H]1CC[C@@H]([C@@](O)(CNCc2ccccc2)COCc2ccc(F)cc2)[C@H](OCc2ccc(F)cc2)C1
inhibition (HeLa; MTT; 10 µM; 72 h): 96%

O=C(C=Cc1cccc(F)c1)Nc1cc(-c2ccnc(N3CCC(O)CC3)c2)ccn1
inhibition (HeLa; MTT; 5 µM): 82.7%

C=CC(=O)NC1CCN(c2ncc3ncnc(Nc4ccc(Oc5ccc6c(c5)ncn6C)c(C)c4)c3n2)CC1
EC50 (LS-411N): 11.6 nM

O=C(/C=C/c1ccc(F)cc1)Nc1cc(-c2ccnc(N3CCC(O)CC3)c2)ccn1
inhibition (HeLa; MTT; 5 µM): 81.5%

C[C@@H]1CC[C@@H]([C@](C)(O)Cn2cnc3ccccc32)[C@H](OCc2ccccc2)C1
inhibition (HeLa; MTT; 10 µM; 72 h): 32.1%

Cc1nc(N(Cc2ccccc2)c2ccc3c(c2)/C(=C/c2ccccc2)C(=O)N3Cc2ccccc2)c2ccccc2n1 (mixture of isomers)
IC50 (H22; MTT): 880 nM

O=C(C=Cc1ccccc1)Nc1cccc(-c2ccnc(N3CCC(O)CC3)c2)c1
inhibition (HeLa; MTT; 5 µM): 55.7%

Cc1c(C(=O)O)ccc2c3n(nc12)[C@@H]1[C@H](C3)N(CC2CC2)[C@@]2(C(=O)Nc3cc(Cl)ccc32)[C@H]1c1cccc(Cl)c1F
GI50 (U2OS; resazurin): > 2000 nM

COc1ccc(CNC[C@](O)(COCc2ccc(OC)cc2)[C@@H]2CC[C@@H](C)C[C@H]2OCc2ccc(OC)cc2)cc1
inhibition (HeLa; MTT; 10 µM; 72 h): 96.9%

CCN1[C@@H](C(=O)NC23CCC(C(=O)O)(CC2)CC3)[C@H](c2cccc(Cl)c2F)[C@]2(C(=O)Nc3cc(Cl)ccc32)C12CCCCC2
GI50 (U2OS; resazurin; 72 h): 703 nM

Cc1cc(NC(=O)C=Cc2ccccc2)cc(-c2ccnc(N3CCC(O)CC3)c2)c1
inhibition (HeLa; MTT; 5 µM): 26.6%

COc1ccc(CNC[C@@](C)(O)[C@@H]2CC[C@@H](C)C[C@H]2OCc2ccccc2)cc1
inhibition (HeLa; MTT; 30 µM; 72 h): 98.9%

Cc1cccc(/C=C/C(=O)Nc2cccc(-c3ccnc(N4CCOCC4)c3)c2)c1
inhibition (HeLa; MTT; 5 µM): 24.1%

C#Cc1nc(C2=C(C)C(OC(=O)CCC)/C(=N/OC(=O)CCC)C2)cs1 (stereo not shown)
CC50 (U2OS): 5950 nM
